The results in this text go back to ChEMBL document CHEMBL1133766, “Enkephalin glycopeptide analogues produce analgesia with reduced dependence liability” (J Med Chem, 2000).

Test [1] is described as follows: (§1) Opioid receptor activity was evaluated using guinea pig ileum (GPI) assay. Format: tissue-based. The settings on record: Cavia porcellus.
For test [2], the target named is Opioid receptor (Mus musculus, UniProt P42866+P32300+P33534). The test can be described thus: (§2) Opioid receptor activity was evaluated using mouse vas deferens (MVD) assay. Format: tissue-based.
For test [3], the target named is Delta-type opioid receptor (Homo sapiens, UniProt P41143). The test can be described thus: Binding affinity towards Opioid receptor delta 1 was evaluated.
Test [4] deals with Mu-type opioid receptor (Homo sapiens, UniProt P35372). The test is described as follows: Binding affinity towards Opioid receptor mu 1 was evaluated.
In test [5] the test system is Rattus norvegicus. The test is described as follows: Amount of the drug required to produce 50% antinociception when administered subcutaneously; value ranges from 4.9-10.00. Format: functional. The gist of the method:
(§3)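 55 °C tail-flick test after a single injection by the route named in the line, with graded doses giving a dose-response. % antinociception = 100 × [test latency − control latency]/[15 − control latency]. A50 is the amount of drug giving 50% antinociception, derived from the dose-response curve.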

In test [6] the test system is Rattus norvegicus. The test can be described thus: Amount of the drug required to produce 50% antinociception when administered intracerebroventricularly; value ranges from 0.01-0.04. Format: functional. The gist of the method:
as §3

Test [7] concerns Rattus norvegicus. The test is described as follows: Amount of the drug required to produce 50% antinociception when administered intraperitoneally; value ranges from 21.2-55.5. Format: functional. The gist of the method:
as §3

Test [8] deals with Rattus norvegicus. The test can be described thus: Amount of the drug required to produce 50% antinociception when administered intravenously; value ranges from 8.5-15.2. It counts as functional. The procedure, abridged: as §3
Test [9] concerns Rattus norvegicus. The test can be described thus: Amount of the drug required to produce 50% antinociception when administered subcutaneously; value ranges from 15.9-26.0. It counts as functional. The gist of the method: as §3
The test system of test [10] is Rattus norvegicus. The test is described as follows: Amount of the drug required to produce 50% antinociception when administered intracerebroventricularly; value ranges from 0.05-0.09. It counts as functional. The procedure, abridged: as §3
Test [11] has as its system Rattus norvegicus. The test is described as follows: Amount of the drug required to produce 50% antinociception when administered intraperitoneally; value ranges from 124.0-151.8. Format: functional. The gist of the method:
as §3

For test [12], the system named is Rattus norvegicus. The test is described as follows: Amount of the drug required to produce 50% antinociception when administered intravenously; value ranges from 35.4-60.7. Format: functional. The gist of the method:
as §3

The test system of test [13] is Rattus norvegicus. The test is described as follows: Amount of the drug required to produce 50% antinociception when administered intracerebroventricularly; value ranges from 1.8-4.2. It counts as functional. The gist of the method: as §3
The subject of test [14] is Rattus norvegicus. The test is described as follows: Amount of the drug required to produce 50% antinociception when administered intraperitoneally; value ranges from 11.8-18.0. It counts as functional. The procedure, abridged:
as §3

The subject of test [15] is Rattus norvegicus. The test can be described thus: Amount of the drug required to produce 50% antinociception when administered intravenously; value ranges from 4.9-7.9. Format: functional. The gist of the method:
as §3

In test [16] the test system is Rattus norvegicus. The test can be described thus: Amount of the drug required to produce 50% antinociception when administered subcutaneously; value ranges from 10.2-17.0. It counts as functional. The gist of the method: as §3
The species entered for test [17] is Mus musculus. The test is described as §2. Format: functional, organism-based.
Test [18] in a line: as §1. It counts as functional, tissue-based. The settings on record: Cavia porcellus.

One may read the IC50 as the concentration at which inhibition is half-maximal. A lower IC50 goes with greater potency in that assay.

Chain of Delta-type opioid receptor (P41143 whole entry): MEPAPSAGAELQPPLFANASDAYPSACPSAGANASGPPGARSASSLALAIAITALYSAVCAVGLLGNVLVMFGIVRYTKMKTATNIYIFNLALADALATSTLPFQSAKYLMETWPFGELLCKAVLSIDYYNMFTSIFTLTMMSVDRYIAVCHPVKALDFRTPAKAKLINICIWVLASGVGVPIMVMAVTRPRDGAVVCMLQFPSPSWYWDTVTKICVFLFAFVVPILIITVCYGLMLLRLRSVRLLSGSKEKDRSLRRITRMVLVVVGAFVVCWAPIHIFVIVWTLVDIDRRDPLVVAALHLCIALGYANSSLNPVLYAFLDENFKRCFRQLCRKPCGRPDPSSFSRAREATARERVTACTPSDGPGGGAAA
Chain of Mu-type opioid receptor (P35372 whole entry): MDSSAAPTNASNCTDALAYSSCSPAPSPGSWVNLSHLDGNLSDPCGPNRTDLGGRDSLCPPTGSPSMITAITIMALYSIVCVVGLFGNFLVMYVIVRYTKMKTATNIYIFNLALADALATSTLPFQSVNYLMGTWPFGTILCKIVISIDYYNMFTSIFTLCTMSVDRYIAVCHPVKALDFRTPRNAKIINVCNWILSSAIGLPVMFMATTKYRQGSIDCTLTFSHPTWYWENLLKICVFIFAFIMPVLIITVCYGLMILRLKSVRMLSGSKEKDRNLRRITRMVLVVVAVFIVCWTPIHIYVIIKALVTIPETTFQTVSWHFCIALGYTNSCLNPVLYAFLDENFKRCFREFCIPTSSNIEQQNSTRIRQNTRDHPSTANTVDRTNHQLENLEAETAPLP

As to `CC(C)C[C@H](NC(=O)[C@H](Cc1ccccc1)NC(=O)CNC(=O)[C@H](NC(=O)[C@@H](N)Cc1ccc(O)cc1)[C@H](C)O)C(=O)N[C@@H](CO)C(N)=O` [listing 1 of 2 here], the IC50 in test [1] came to 25 nM; in test [2], 2.7 nM; in [3], 2.4 nM; in test [4], 4 nM.
Take `CC(C)C[C@H](NC(=O)[C@H](Cc1ccccc1)NC(=O)CNC(=O)[C@H](NC(=O)[C@@H](N)Cc1ccc(O)cc1)[C@H](C)O)C(=O)N[C@@H](CO[C@H]1O[C@@H](CO)[C@H](O)[C@@H](O)[C@H]1O)C(N)=O` [listing 1 of 2 here]: the A50 in test [5] was determined as 7.2 mM/kg; in test [6] it was 0.02 nM; in [7], 34.3 mM/kg; in test [8] it was 11.4 mM/kg.
`CC(C)C[C@H](NC(=O)[C@H](Cc1ccccc1)NC(=O)CNC(=O)[C@H](NC(=O)[C@@H](N)Cc1ccc(O)cc1)[C@H](C)O)C(=O)N[C@@H](CO)C(N)=O` [listing 2 of 2 here]: the A50 in test [9] was determined as 20.3 mM/kg; in test [10], 0.07 nM; in test [11], 137.2 mM/kg; in test [12] it was 46.4 mM/kg.
`CN1CC[C@]23c4c5ccc(O)c4O[C@H]2[C@@H](O)C=C[C@H]3[C@H]1C5` [MORPHINE]: the A50 in test [13] turned out to be 2.7 nM; in test [14], 14.6 mM/kg; in test [15], 6.3 mM/kg; in test [16] it was 13.2 mM/kg.
Regarding `CC(C)C[C@H](NC(=O)[C@H](Cc1ccccc1)NC(=O)CNC(=O)[C@H](NC(=O)[C@@H](N)Cc1ccc(O)cc1)[C@H](C)O)C(=O)N[C@@H](CO[C@H]1O[C@@H](CO)[C@H](O)[C@@H](O)[C@H]1O)C(N)=O` [listing 2 of 2 here], the concentration for half-maximal inhibition (IC50) is 1.6 nM in [17], 3.4 nM in test [3], 8.2 nM in test [4] and 33.8 nM in test [18].
